Results: ChEMBL document CHEMBL2417386, “Novel conjugated quinoline-indoles compromise Plasmodium falciparum mitochondrial function and show promising antimalarial activity” (J Med Chem, 2013)

Columns and labels:
Plasmodium falciparum [1] = assay: Antimalarial activity against Plasmodium falciparum K1 infected in RBC assessed as growth inhibition after 48 hrs by SYBR Green-I fluorescence assay; format: functional, organism-based; conditions: K1, 48 h
Method in brief: (§1)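 Parasite-infected red cells exposed to compound for 48 h; growth read by SYBR Green-I fluorescence; IC50 derived. Where a ± is given, it is the standard deviation of three individual experiments.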

Plasmodium falciparum [2] = assay: Antimalarial activity against Plasmodium falciparum 3D7 infected in RBC assessed as growth inhibition after 48 hrs by SYBR Green-I fluorescence assay; format: functional, organism-based; conditions: 3D7, 48 h; method in brief: as §1
[3] = Selectivity index, ratio of IC50 for HEK293 cells to IC50 for Plasmodium falciparum 3D7 after 72 hrs; format: toxicity, cell-based; conditions: human, read-out: Ratio IC50
Method in brief: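 Parasite (3D7) viability assay and HEK293 viability assay, each with a 72 h exposure. Index taken as the ratio of the IC50 values, HEK293 over 3D7.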

Plasmodium falciparum [4] = assay: Resistant index, ratio of IC50 for Plasmodium falciparum K1 to IC50 for Plasmodium falciparum 3D7; format: functional
Method in brief: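 Ratio of K1 to 3D7 IC50 values. Each IC50 comes from a 48 h drug exposure of the P. falciparum strain, with growth read by SYBR Green-I fluorescence. Where spread is given, it is the standard deviation of three individual experiments.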

Plasmodium falciparum [5] = assay: Antimalarial activity against mid to late trophozoite stage of Plasmodium falciparum 3D7 infected in RBC assessed as abnormal mitochondria at 1000 uM after 0.5 hrs by MitoTracker Red CMXRos-based fluorescence microscopic analysis relative to untreated control; format: functional
Plasmodium falciparum [6] = assay: Antimalarial activity against mid to late trophozoite stage of Plasmodium falciparum 3D7 infected in RBC assessed as abnormal mitochondria at 200 uM after 0.5 hrs by MitoTracker Red CMXRos-based fluorescence microscopic analysis relative to untreated control; format: functional
Plasmodium falciparum [7] = assay: Antimalarial activity against mid to late trophozoite stage of Plasmodium falciparum 3D7 infected in RBC assessed as nonviable parasite at 200 uM after 0.5 hrs by SYTO 61 staining-based flow cytometric analysis relative to untreated control; format: functional
Plasmodium falciparum [8] = assay: Antimalarial activity against mid to late trophozoite stage of Plasmodium falciparum 3D7 infected in RBC assessed as nonviable parasite at 1000 uM after 0.5 hrs by SYTO 61 staining-based flow cytometric analysis relative to untreated control; format: functional
Plasmodium falciparum [9] = assay: Antimalarial activity against mid to late trophozoite stage of Plasmodium falciparum 3D7 infected in RBC assessed as nonviable parasite at 40 uM after 0.5 hrs by SYTO 61 staining-based flow cytometric analysis relative to untreated control; format: functional
Plasmodium falciparum [10] = assay: Antimalarial activity against mid to late trophozoite stage of Plasmodium falciparum 3D7 infected in RBC assessed as abnormal mitochondria at 40 uM after 0.5 hrs by MitoTracker Red CMXRos-based fluorescence microscopic analysis relative to untreated control; format: functional
Plasmodium falciparum [11] = assay: Antimalarial activity against mid to late trophozoite stage of Plasmodium falciparum 3D7 infected in RBC assessed as abnormal mitochondria at 0.005 uM after 0.5 hrs by MitoTracker Red CMXRos-based fluorescence microscopic analysis relative to untreated control; format: functional
Plasmodium falciparum [12] = assay: Gametocytocidal activity against synchronous stage 4 to 5 of transgenic Plasmodium falciparum NF54 gametocyte harboring pfs16 promoter assessed as inhibition of parasite viability at 60 uM after 72 hrs by MitoTracker Red CMXRos-based assay relative to control; format: functional; conditions: NF54, 72 h
Plasmodium falciparum [13] = assay: Antimalarial activity against mid to late trophozoite stage of Plasmodium falciparum 3D7 infected in RBC assessed as nonviable parasite at 0.005 uM after 0.5 hrs by SYTO 61 staining-based flow cytometric analysis relative to untreated control; format: functional
[14] = Inhibition of beta-hematin formation after 24 hrs by spectrophotometric analysis in presence of nonidet P40; format: functional
Plasmodium falciparum [15] = assay: Antimalarial activity against trophozoite stage of Plasmodium falciparum 3D7 infected in RBC assessed as growth inhibition after 5 hrs by SYBR Green-I fluorescence assay; format: functional, organism-based; conditions: 3D7, 5 h
Method in brief: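 Trophozoite-stage parasites pulsed with compound for 5 h. Drug then washed out and parasites cultured a further 43 h before survival was assessed.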

Plasmodium falciparum [16] = assay: Ratio of IC50 for trophozoite stage of Plasmodium falciparum 3D7 infected in RBC after 5 hrs in presence of 0.2 uM ALLN to IC50 for trophozoite stage of Plasmodium falciparum 3D7 infected in RBC after 5 hrs in absence of ALLN; format: functional
Method in brief: (§2)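 Trophozoite-stage parasites pulsed 5 h with compound, with or without ALLN (0.2 or 5 μM). Drug and ALLN then removed; culture continued a further 43 h before survival was assessed. Antagonism expressed as the ratio of IC50 with ALLN to IC50 without ALLN.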

Plasmodium falciparum [17] = assay: Ratio of IC50 for trophozoite stage of Plasmodium falciparum 3D7 infected in RBC after 5 hrs to IC50 for Plasmodium falciparum 3D7 infected in RBC after 48 hrs; format: functional
Plasmodium falciparum [18] = assay: Ratio of IC50 for trophozoite stage of Plasmodium falciparum 3D7 infected in RBC after 5 hrs in presence of 5 uM ALLN to IC50 for trophozoite stage of Plasmodium falciparum 3D7 infected in RBC after 5 hrs in absence of ALLN; format: functional; method in brief: as §2

| Compound | IC50 (Plasmodium falciparum [1]) [µM] | IC50 (Plasmodium falciparum [2]) [µM] | selectivity ratio at 72 h [3] | Ratio IC50 (Plasmodium falciparum [4]) | IC50 [14] [µM] | other results |
| --- | --- | --- | --- | --- | --- | --- |
| CCCC[n+]1c(/C=C/c2c[nH]c3ccccc23)cc(N)c2ccccc21 | 0.44 | 0.45 | 4 | – | – | – |
| C[n+]1c(/C=C/c2c[nH]c3ncccc23)cc(N)c2ccccc21.[I-] | 0.25 | 0.4 | 4 | 0.3 | – | – |
| CCN(CC)CCCC(C)Nc1ccnc2cc(Cl)ccc12 (centres undefined) [CHLOROQUINE] | – | – | – | – | 30 | Activity (Plasmodium falciparum [5]): 8%; Activity (Plasmodium falciparum [6]): 5%; Activity (Plasmodium falciparum [7]): 36%; Activity (Plasmodium falciparum [8]): 85%; Activity (Plasmodium falciparum [9]): 23%; Activity (Plasmodium falciparum [10]): 0%; Activity (Plasmodium falciparum [11]): 12%; inhibition at 60 µM (Plasmodium falciparum [12]): 100%; Activity (Plasmodium falciparum [13]): 84% |
| CCN(CC)CCCC(C)Nc1cc(/C=C/c2c[nH]c3ccccc23)nc2ccccc12 (centres undefined) | 0.33 | 0.1 | 87 | 3 | 1100 | IC50 (Plasmodium falciparum [15]): 0.17 µM; Ratio IC50 (Plasmodium falciparum [16]): 1.6; Ratio IC50 (Plasmodium falciparum [17]): 1.7; Ratio IC50 (Plasmodium falciparum [18]): 2.6 |
| C[n+]1c(/C=C/c2n[nH]c3ccccc23)cc(N)c2ccccc21.[I-] | 0.23 | 0.7 | 107 | 0.3 | 1500 | – |
| C[n+]1c(/C=C/c2c[nH]c3cc(F)ccc23)cc(N)c2ccccc21.[I-] | 0.14 | 0.29 | 4 | 0.3 | – | – |
| CN(C)c1ccc2nc3ccc(N(C)C)cc3[s+]c2c1.[Cl-] [METHYLENE BLUE ANHYDROUS] | 0.008 | 0.02 | – | – | – | IC50 (Plasmodium falciparum [15]): 0.03 µM; Ratio IC50 (Plasmodium falciparum [16]): 2.1; Ratio IC50 (Plasmodium falciparum [17]): 1.5; Ratio IC50 (Plasmodium falciparum [18]): 3.2 |
| Nc1cc(CCc2c[nH]c3ccccc23)nc2ccccc12 | 2.2 | 0.9 | 67 | – | – | – |
